Active and inactive are the calls of the source. No cut-off for these calls is given here.
Experiments:
[1] = target: T1, Nuclear factor erythroid 2-related factor 2 (Mus musculus) (UniProt Q60795); assay: Activation of Nrf2 in mouse BV-2 cells assessed as increase in Gclc mRNA expression after 6 hrs by RT-qPCR analysis; format: cell-based; conditions: filed as activator, dose 0.03-1 µM
T1 sequence (whole entry): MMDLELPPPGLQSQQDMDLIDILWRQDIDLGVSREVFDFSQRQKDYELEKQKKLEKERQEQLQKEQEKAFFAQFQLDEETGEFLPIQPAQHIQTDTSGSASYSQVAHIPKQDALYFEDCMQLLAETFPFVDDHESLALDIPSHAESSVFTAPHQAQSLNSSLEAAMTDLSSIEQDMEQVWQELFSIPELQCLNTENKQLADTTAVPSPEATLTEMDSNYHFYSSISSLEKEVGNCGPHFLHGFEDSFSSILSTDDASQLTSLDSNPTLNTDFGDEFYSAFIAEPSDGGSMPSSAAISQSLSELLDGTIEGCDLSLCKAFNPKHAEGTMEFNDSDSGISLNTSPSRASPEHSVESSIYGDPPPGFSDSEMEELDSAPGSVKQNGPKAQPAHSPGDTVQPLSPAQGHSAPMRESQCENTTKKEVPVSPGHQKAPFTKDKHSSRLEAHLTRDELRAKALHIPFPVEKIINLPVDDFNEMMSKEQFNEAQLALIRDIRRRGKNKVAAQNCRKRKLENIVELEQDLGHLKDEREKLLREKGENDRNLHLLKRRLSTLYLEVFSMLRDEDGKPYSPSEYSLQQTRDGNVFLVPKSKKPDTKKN
Method in brief: (§1)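 BV-2 cells exposed to a range of concentrations for 6 h. Ho1, Gclc, Gclm and Sod1 mRNA quantified by RT-qPCR and expressed relative to vehicle-treated control. Mean ± SEM, n = 3; Student's t-test.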

[2] = Cytotoxicity against mouse BV-2 cells assessed cell viability at 10 uM measured after 6 hrs by Ez-cytox reagent based assay relative to control; conditions: read-out: Activity
[3] = Cytotoxicity against mouse BV-2 cells assessed cell viability at 3 uM measured after 6 hrs by Ez-cytox reagent based assay relative to control; conditions: read-out: Activity
Method in brief: (§2)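 BV-2 cells (1.0 × 10⁴/well) grown 24 h at 37 °C, 5% CO2, then treated 6 h at […]. Viability expressed as percent of control.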

[4] = test system: Mus musculus; assay: Neuroprotective activity in MPTP-induced C57BL/6 mouse model of Parkinson's disease assessed as […] TH-immunoreactive fiber density at 30 mg/kg, po pretreated for 1 day followed by MPTP challenge and subsequent compound dosing for 2 days measured 6 days post-MPTP challenge by immunohistochemistry; format: functional, organism-based; conditions: time 7.0 day
Method in brief: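 Male C57BL/6 mice, 10 weeks old, 23–26 g, n = 10 per group. Dosed 30 mg/kg p.o. for 3 consecutive days in 10% N-methyl-2-pyrrolidone/20% Tween-80 in water. On day 2, MPTP-HCl 20 mg/kg i.p. given four times at 2 h intervals. Coat-hanger (scored 1–5, test done twice) and vertical grid tests run 6 days after MPTP. Brains taken next day for anti-TH immunohistochemistry (1:1000, DAB).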

[5] = test system: BV-2; assay: Antiinflammatory activity in mouse BV-2 cells assessed as inhibition of LPS-induced IL6 production preincubated for 6 hrs followed by LPS stimulation and measured after 24 hrs by ELISA; format: functional, cell-based; conditions: dose 0.02-2 µM, time 30.0 hrs
Method in brief: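 BV-2 cells seeded in 12-well plates and pretreated 6 h with compound at […]. LPS then added for 24 h. TNF-α and IL-6 released into the medium quantified by ELISA. Mean ± SEM, n = 3, three separate experiments.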

[6] = target: T1, Nuclear factor erythroid 2-related factor 2 (Mus musculus); assay: Activation of Nrf2 in mouse BV-2 cells assessed as increase in nuclear Nrf2 levels at 0.5 uM after 6 hrs by Western blot analysis relative to control; format: cell-based; conditions: filed as activator
[7] = target: T1, Nuclear factor erythroid 2-related factor 2 (Mus musculus); assay: Activation of Nrf2 in mouse BV-2 cells assessed as increase in HO1 expression at 10 uM after 6 hrs by Western blot analysis relative to control; format: cell-based; conditions: filed as activator
Method in brief: (§3)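 BV-2 microglia grown in RPMI-1640 with 10% FBS, penicillin-streptomycin and 2 mM L-glutamine at 37 °C, 5% CO2. Cells exposed to a range of concentrations for 6 h, then HO-1, GCLC, GCLM and SOD1 protein measured by Western blot. Band intensity normalized to β-actin and given as fold of vehicle control. Mean ± SEM, n = 3, three separate experiments.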

[8] = target: T1, Nuclear factor erythroid 2-related factor 2 (Mus musculus); assay: Activation of Nrf2 in mouse BV-2 cells assessed as increase in GCLC expression after 6 hrs by Western blot analysis; format: cell-based; conditions: filed as activator, dose 0.02-10 µM; method in brief: as §3
[9] = Cytotoxicity against mouse BV-2 cells assessed cell viability at 0.1 uM measured after 6 hrs by Ez-cytox reagent based assay relative to control; conditions: read-out: Activity; method in brief: as §2
[10] = target: T1, Nuclear factor erythroid 2-related factor 2 (Mus musculus); assay: Activation of Nrf2 in mouse BV-2 cells assessed as increase in GCLM expression after 6 hrs by Western blot analysis; format: cell-based; conditions: filed as activator, dose 0.02-10 µM; method in brief: as §3
[11] = target: T1, Nuclear factor erythroid 2-related factor 2 (Mus musculus); assay: Activation of Nrf2 in mouse BV-2 cells assessed as increase in HO1 mRNA expression after 6 hrs by RT-qPCR analysis; format: cell-based; conditions: filed as activator, dose 0.03-1 µM; method in brief: as §1
[12] = target: T1, Nuclear factor erythroid 2-related factor 2 (Mus musculus); assay: Activation of Nrf2 in mouse BV-2 cells assessed as increase in Sod1 mRNA expression after 6 hrs by RT-qPCR analysis; format: cell-based; conditions: filed as activator, dose 0.03-1 µM; method in brief: as §1
[13] = target: T2, Nuclear factor erythroid 2-related factor 2 (Homo sapiens, UniProt Q16236); assay: Activation of Nrf2 (unknown origin) expressed in human U2OS cells co-expressing Keap1 assessed as increase in Nrf2 nuclear translocation incubated for 6 hrs under dark condition by pathhunter assay; format: cell-based
T2 sequence (Q16236 whole entry): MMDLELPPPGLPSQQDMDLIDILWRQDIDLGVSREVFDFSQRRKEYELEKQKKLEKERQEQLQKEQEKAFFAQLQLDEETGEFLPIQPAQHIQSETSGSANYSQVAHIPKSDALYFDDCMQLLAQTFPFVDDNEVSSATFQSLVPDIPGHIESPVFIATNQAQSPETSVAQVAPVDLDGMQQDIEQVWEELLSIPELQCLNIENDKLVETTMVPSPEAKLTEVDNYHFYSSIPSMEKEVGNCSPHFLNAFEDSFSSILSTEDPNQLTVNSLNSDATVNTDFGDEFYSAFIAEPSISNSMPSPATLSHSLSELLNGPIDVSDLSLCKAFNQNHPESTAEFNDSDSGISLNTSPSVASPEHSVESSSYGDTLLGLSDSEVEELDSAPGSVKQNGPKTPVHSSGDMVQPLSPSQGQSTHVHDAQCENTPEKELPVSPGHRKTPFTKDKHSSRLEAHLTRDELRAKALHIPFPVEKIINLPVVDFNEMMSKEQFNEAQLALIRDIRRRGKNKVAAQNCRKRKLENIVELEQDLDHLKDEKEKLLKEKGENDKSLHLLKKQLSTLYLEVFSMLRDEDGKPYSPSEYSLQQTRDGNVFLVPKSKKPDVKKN

O=S(=O)(/C=C/c1ncccc1Cl)c1ccccc1Cl
Activity [1]: Dose-dependent effect
viability at 6 h, 10 µM [2]: 100%
viability at 6 h, 3 µM [3]: 92.4%
Activity [4]: Active
inhibition [5]: Dose-dependent effect
fold change (FC) [6]: 11
fold change (FC) [7]: 17.6
Activity [8]: Dose-dependent effect
viability at 6 h, 0.1 µM [9]: 100%
Activity [10]: Dose-dependent effect
Activity [11]: Dose-dependent effect
Activity [12]: Dose-dependent effect
EC50 [13]: 26 nM

Reference: ChEMBL document CHEMBL4706647, “Development and optimization of halogenated vinyl sulfones as Nrf2 activators for the treatment of Parkinson's disease” (Eur J Med Chem, 2021)
